High-throughput results: PubChem BioAssay, Johns Hopkins Ion Channel Center
TRPC4 act = activators of mouse TRPC4 channel, primary screen, Fluo4 calcium, HEK293 TRPC4beta/mu-opioid cells; Short transient receptor potential channel 4 (Mus musculus), Q9QUQ5; Fluo4 calcium fluorescence; active compounds read high; B-score at 10 µM; hit rate 0.49% among 310,000; AID 2237, 2010;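 active = B-score above 5 SD of library B-scores, and initial fluorescence ratio not above library mean plus 5 SD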;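 note: positive B-score marks a calcium rise read as TRPC4 activation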
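Assay system: HEK293 cells stably co-expressing mouse TRPC4beta and mu-opioid receptor / Timing: Fluo4 dye loading 45 min at room temperature, 110 s recording / Signal: Fluo4 calcium-sensitive dye fluorescence, kinetic, 1 Hz baseline / Read-out: integrated baseline-normalised fluorescence ratio, converted to per-well B score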
TRPC4 potent = positive allosteric modulators of TRPC4, primary screen, cell-based, mouse TRPC4beta, HEK293 mu-opioid, Fluo-4 calcium | Short transient receptor potential channel 4 (Mus musculus), Q9QUQ5 | DAMGO EC20, Fluo-4 Ca2+ flux; active compounds read high | B-score at 10 µM | hit rate 0.42% among 310,000 | AID 2227, 2009;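 active = B-score of calcium response area above 5 SD of library B-scores, with initial fluorescence ratio within 5 SD of library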;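 note: B-score of integrated fluorescence ratio over time as area under calcium response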
TRPC4 inh = inhibitors of mouse TRPC4 channel, primary screen, Fluo4 calcium, HEK293 TRPC4beta/mu-opioid cells. Short transient receptor potential channel 4 (Mus musculus), Q9QUQ5. B-score at 10 µM. DAMGO-evoked Fluo4 calcium flux; active compounds read low. hit rate 0.39% among 300,000;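 active = B-score over 3 SD under the library average, no early fluorescence shift, positive overall ratio signal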
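test system = HEK293 cells with stable TRPC4beta plus mu-opioid receptor expression | detection = Fluo4 Ca2+ flux fluorescence | read-out = integrated fluorescence ratio relative to baseline, converted to per-well B score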
TRPC6 inhibitor = mouse TRPC6 channel inhibitors, primary screen, cell-based, HEK293, membrane potential dye; AID 2553, 2010; ACh-evoked depolarization; active compounds read low; hit rate 1.1% among 310,000; Short transient receptor potential channel 6 (Mus musculus), Q61143; B-score at 10 µM;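 active = B-score under library mean minus 3 SD, initial fluorescence not abnormally high, positive integrated signal ratio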;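 note: B-score derived from integrated fluorescence ratio over the kinetic read; more negative B-score means stronger inhibition of depolarization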
TRPC6 act = mouse TRPC6 channel activators, primary screen, cell-based, HEK293, membrane potential dye. B-score at 10 µM. HEK293-TRPC6 membrane potential dye fluorescence; active compounds read high. hit rate 0.13% among 310,000. AID 2550, 2010. Short transient receptor potential channel 6 (Mus musculus), Q61143;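 active = B-score of the integrated fluorescence ratio above library mean plus 3 SD, and starting fluorescence ratio within library mean plus 5 SD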;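 note: higher score means more depolarization so channel activation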
An asterisk follows results filed as active. This is a sample that favours compounds with a hit; in the whole collection about 2.3% have one here.

What do the screens show for `COCC(C)NC(C(=O)Nc1ccc(Cl)c([N+](=O)[O-])c1)c1ccccc1` (stereo not given)?
TRPC4 act: inactive; TRPC4 potent: inactive; TRPC4 inh: -7*; TRPC6 inhibitor: inactive; TRPC6 act: inactive

What do the screens show for `COc1cc(OC)cc(C(=O)NC(=S)NNC(=O)[C@H]2C[C@@H]2c2ccccc2)c1`?
TRPC4 act: 192*; TRPC4 potent: inactive; TRPC4 inh: inactive; TRPC6 inhibitor: inactive; TRPC6 act: inactive

Results for C=CCSc1nsc(NC(=O)Nc2ccc(F)cc2)n1 ?
TRPC4 act: inactive; TRPC4 potent: 11*; TRPC4 inh: inactive; TRPC6 inhibitor: inactive; TRPC6 act: inactive

Results for CCOc1cccc(-c2csc(C3COc4ccccc4O3)n2)c1 (stereo not given) ?
TRPC4 act: inactive; TRPC4 potent: inactive; TRPC4 inh: inactive; TRPC6 inhibitor: inactive; TRPC6 act: inactive

Results for CCOC(=O)C1(Cc2cccc(OC)c2)CCN(CC2CC=CCC2)CC1 (stereo not given) ?
TRPC4 act: inactive; TRPC4 potent: inactive; TRPC4 inh: -5*; TRPC6 inhibitor: inactive; TRPC6 act: inactive

What do the screens show for `O=C(NNS(=O)(=O)c1ccc(F)cc1)c1cc(Cl)ccc1O`?
TRPC4 act: inactive; TRPC4 potent: inactive; TRPC4 inh: inactive; TRPC6 inhibitor: inactive; TRPC6 act: inactive

What do the screens show for `COc1ccc(Nc2c3c(nc4ccccc24)CCC3)c(OC)c1`?
TRPC4 act: inactive; TRPC4 potent: inactive; TRPC4 inh: -5*; TRPC6 inhibitor: inactive; TRPC6 act: inactive

How did c1ccc(CNCCC(Cc2ccccc2)c2ccco2)cc1 (stereo not given) do in these assays?
TRPC4 act: inactive; TRPC4 potent: inactive; TRPC4 inh: inactive; TRPC6 inhibitor: inactive; TRPC6 act: inactive

What do the screens show for `CCCCN(C)CCNC(=O)c1c[nH]c2ccc(S(=O)(=O)N(CC)CC)cc2c1=O`?
TRPC4 act: inactive; TRPC4 potent: 20*; TRPC4 inh: inactive; TRPC6 inhibitor: inactive; TRPC6 act: inactive

How did COc1ccc(CNCc2ccc3c(c2)OCO3)cc1Br do in these assays?
TRPC4 act: 43*; TRPC4 potent: inactive; TRPC4 inh: inactive; TRPC6 inhibitor: inactive; TRPC6 act: inactive

What do the screens show for `C[n+]1cccc(C(=O)Nc2ccccc2)c1`?
TRPC4 act: inactive; TRPC4 potent: inactive; TRPC4 inh: inactive; TRPC6 inhibitor: inactive; TRPC6 act: inactive

How did CC(SCc1ccccc1)C(=O)NCc1ccccn1 (stereo not given) do in these assays?
TRPC4 act: inactive; TRPC4 potent: 10*; TRPC4 inh: inactive; TRPC6 inhibitor: inactive; TRPC6 act: inactive

Results for Cc1ccc(/C=N/NC(=O)C2COc3ccccc3O2)s1 (stereo not given) ?
TRPC4 act: inactive; TRPC4 potent: 76*; TRPC4 inh: inactive; TRPC6 inhibitor: inactive; TRPC6 act: inactive

What do the screens show for `N#CCCn1cc(C(=O)Nc2ccc(C(=O)O)cc2)c(-c2cccc(Br)c2)n1`?
TRPC4 act: 70*; TRPC4 potent: inactive; TRPC4 inh: inactive; TRPC6 inhibitor: inactive; TRPC6 act: inactive

How did CCc1ccc(/C=C2/SC(=S)N(CCCC(=O)Nc3ccccc3C(=O)O)C2=O)cc1 do in these assays?
TRPC4 act: inactive; TRPC4 potent: inactive; TRPC4 inh: -6*; TRPC6 inhibitor: inactive; TRPC6 act: inactive

What do the screens show for `O=C(CSc1nc(=O)n(CCN2CCOCC2)c2c1CCC2)Nc1ccc(OC(F)(F)F)cc1`?
TRPC4 act: inactive; TRPC4 potent: inactive; TRPC4 inh: -6*; TRPC6 inhibitor: inactive; TRPC6 act: inactive

What do the screens show for `CC(C)CCN1CCN(Cc2cnc(N3CCCC3)s2)CC1CCO` (stereo not given)?
TRPC4 act: inactive; TRPC4 potent: inactive; TRPC4 inh: inactive; TRPC6 inhibitor: inactive; TRPC6 act: inactive

Results for CCCn1c(N2CCN(C)CC2)nc2c1c(=O)[nH]c(=O)n2C ?
TRPC4 act: inactive; TRPC4 potent: inactive; TRPC4 inh: inactive; TRPC6 inhibitor: inactive; TRPC6 act: inactive

What do the screens show for `CN(C)CCOC(=O)C12CC3(C)CC(C)(CC(C)(C3)C1)C2`?
TRPC4 act: 46*; TRPC4 potent: inactive; TRPC4 inh: inactive; TRPC6 inhibitor: inactive; TRPC6 act: inactive

What do the screens show for `S=C(NCc1ccccc1)NNc1nc2ccccc2[nH]1`?
TRPC4 act: inactive; TRPC4 potent: inactive; TRPC4 inh: inactive; TRPC6 inhibitor: inactive; TRPC6 act: inactive

Results for O=C(Cc1ccc(Cl)cc1)NNC(=S)NC(=O)c1cccs1 ?
TRPC4 act: 107*; TRPC4 potent: inactive; TRPC4 inh: inactive; TRPC6 inhibitor: inactive; TRPC6 act: inactive

Results for Cc1ccc(/C=C2/NC(=O)N(c3ccccc3)C2=O)o1 ?
TRPC4 act: inactive; TRPC4 potent: inactive; TRPC4 inh: inactive; TRPC6 inhibitor: inactive; TRPC6 act: inactive

Results for Cc1ccc(CNC(=O)C2CCC(=O)N(CCc3cccc(F)c3)C2)cc1 (stereo not given) ?
TRPC4 act: inactive; TRPC4 potent: inactive; TRPC4 inh: inactive; TRPC6 inhibitor: inactive; TRPC6 act: inactive

What do the screens show for `COc1ccccc1-c1ccc(/C=C2/C=C(C)OC2=O)o1`?
TRPC4 act: inactive; TRPC4 potent: inactive; TRPC4 inh: inactive; TRPC6 inhibitor: inactive; TRPC6 act: inactive

What do the screens show for `CC(C)CCNC(=O)CCC(=O)NNc1nc2ccccc2c2nc(-c3ccccc3)nn12`?
TRPC4 act: inactive; TRPC4 potent: 23*; TRPC4 inh: inactive; TRPC6 inhibitor: inactive; TRPC6 act: inactive

What do the screens show for `CCN(CC)CCCN(C(=O)c1ccccc1C)c1nc(-c2ccc(OC)cc2)cs1`?
TRPC4 act: inactive; TRPC4 potent: inactive; TRPC4 inh: inactive; TRPC6 inhibitor: inactive; TRPC6 act: inactive

What do the screens show for `Cc1ccccc1CSCCNC(=O)COc1ccc(Cl)cc1`?
TRPC4 act: inactive; TRPC4 potent: inactive; TRPC4 inh: inactive; TRPC6 inhibitor: inactive; TRPC6 act: inactive

Results for N#C/C(=C\c1cccc([N+](=O)[O-])c1)C(=O)NCC1CCCO1 (stereo not given) ?
TRPC4 act: inactive; TRPC4 potent: 12*; TRPC4 inh: inactive; TRPC6 inhibitor: inactive; TRPC6 act: inactive

What do the screens show for `CCOC(=O)C1CCCN(C(=O)CN2C(=O)NC(C)(c3ccc4ccccc4c3)C2=O)C1` (stereo not given)?
TRPC4 act: inactive; TRPC4 potent: inactive; TRPC4 inh: inactive; TRPC6 inhibitor: inactive; TRPC6 act: inactive
